Experimental data published in ChEMBL document CHEMBL1152796, “Azole antimicrobial pharmacophore-based tetrazoles: synthesis and biological evaluation as potential antimicrobial and anticonvulsant agents” (Bioorg Med Chem, 2009).
Converted amounts (≈) assume the structure as drawn. The source made the active and inactive calls. The rule behind the calls is not given here.

Key:
Micrococcus luteus [1] = experiment: Antibacterial activity against Micrococcus luteus ATCC 21881 after 24 to 48 hrs by twofold serial dilution method; assay type: functional
Outline: (§1)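 Broth microdilution in Müller–Hinton broth. DMSO stocks at 800 were diluted twofold from 400 down to 6.25. Wells received 10^6 CFU/mL bacterial suspension and were incubated at 36 °C for 24–48 h, with controls. MIC was read per well. Duplicate assays; run only for compounds giving inhibition zones ≥14 mm.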

Aspergillus fumigatus [2] = experiment: Antifungal activity against Aspergillus fumigatus isolate at 1 mg/mL after 7 days by agar diffusion method; assay type: functional; settings: 168 h, read-out: Diameter of inhibition zone
Outline: (§2)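 Agar disc diffusion: 5 mm sterile paper discs soaked in 1 mg/mL test solution in DMSO were placed on agar seeded with the organism, in triplicate, with a DMSO-only control. Bacterial plates were incubated at 37 °C for 24 h and fungal plates for 7 days. Read-out was the average inhibition-zone diameter in mm. Fungi were clinical isolates.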

Klebsiella pneumoniae [3] = experiment: Antibacterial activity against Klebsiella pneumoniae isolate after 24 to 48 hrs by twofold serial dilution method; assay type: functional; outline: as §1
Staphylococcus aureus [4] = experiment: Antibacterial activity against Staphylococcus aureus ATCC 6538 at 1 mg/mL after 24 hrs by agar diffusion method; assay type: functional; settings: ATCC 6538, 24 h, read-out: Diameter of inhibition zone; outline: as §2
Aspergillus fumigatus [5] = experiment: Antifungal activity against Aspergillus fumigatus isolate after 72 hrs by twofold serial dilution method; assay type: functional
Pseudomonas aeruginosa [6] = experiment: Antibacterial activity against Pseudomonas aeruginosa ATCC 27853 after 24 to 48 hrs by twofold serial dilution method; assay type: functional; outline: as §1
Bacillus subtilis [7] = experiment: Antibacterial activity against Bacillus subtilis NRRL B-14819 after 24 to 48 hrs by twofold serial dilution method; assay type: functional; outline: as §1
Trichophyton rubrum = experiment: Antifungal activity against Trichophyton rubrum isolate after 72 hrs by twofold serial dilution method; assay type: functional, organism-based
Klebsiella pneumoniae [8] = experiment: Antibacterial activity against Klebsiella pneumoniae isolate at 1 mg/mL after 24 hrs by agar diffusion method; assay type: functional; settings: read-out: Diameter of inhibition zone; outline: as §2
Micrococcus luteus [9] = experiment: Antibacterial activity against Micrococcus luteus ATCC 21881 at 1 mg/mL after 24 hrs by agar diffusion method; assay type: functional; settings: ATCC 21881, 24 h, read-out: Diameter of inhibition zone; outline: as §2
Pichia kudriavzevii = experiment: Antifungal activity against Candida krusei isolate after 72 hrs by twofold serial dilution method; assay type: functional, organism-based
Aspergillus niger = experiment: Antifungal activity against Aspergillus niger isolate after 72 hrs by twofold serial dilution method; assay type: functional, organism-based
Candida albicans [10] = experiment: Antifungal activity against Candida albicans isolate after 72 hrs by twofold serial dilution method; assay type: functional
Escherichia coli [11] = experiment: Antibacterial activity against Escherichia coli ATCC 25922 at 1 mg/mL after 24 hrs by agar diffusion method; assay type: functional; settings: ATCC 25922, 24 h, read-out: Diameter of inhibition zone; outline: as §2
Escherichia coli [12] = experiment: Antibacterial activity against Escherichia coli ATCC 25922 after 24 to 48 hrs by twofold serial dilution method; assay type: functional; outline: as §1
Bacillus subtilis [13] = experiment: Antibacterial activity against Bacillus subtilis NRRL B-14819 at 1 mg/mL after 24 hrs by agar diffusion method; assay type: functional; settings: read-out: Diameter of inhibition zone; outline: as §2
Pseudomonas aeruginosa [14] = experiment: Antibacterial activity against Pseudomonas aeruginosa ATCC 27853 at 1 mg/mL after 24 hrs by agar diffusion method; assay type: functional; settings: ATCC 27853, 24 h, read-out: Diameter of inhibition zone; outline: as §2
Staphylococcus aureus [15] = experiment: Antibacterial activity against Staphylococcus aureus ATCC 6538 after 24 to 48 hrs by twofold serial dilution method; assay type: functional; outline: as §1
Candida albicans [16] = experiment: Antifungal activity against Candida albicans isolate at 1 mg/mL after 7 days by twofold serial dilution method; assay type: functional; settings: 168 h, read-out: Diameter of inhibition zone
Candida tropicalis = experiment: Antifungal activity against Candida tropicalis isolate after 72 hrs by twofold serial dilution method; assay type: functional, organism-based
Mus musculus [17] = experiment: Anticonvulsant activity in Wister albino mouse assessed as protection against maximal electroshock-induced seizures at 300 mg/kg, ip administered 30 mins before metrazole challenge measured after 30 mins; assay type: functional; settings: route intraperitoneal
Mus musculus [18] = experiment: Anticonvulsant activity in Wister albino mouse assessed as protection against subcutaneous metrazole-induced seizures at 300 mg/kg, ip administered 30 mins before metrazole challenge measured after 30 mins; assay type: functional
Outline: (§3)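 Wistar albino mice, either sex, 25–30 g, 3 months old, in groups of six. Compounds in DMSO were given ip at 30, 100 or 300 mg/kg; vehicle-only controls. After 30 min, metrazole 100 mg/kg in DMSO was injected sc at the posterior midline. Protection meant absence of any clonic spasm lasting ≥5 s; scored as protected/tested.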

Mus musculus [19] = experiment: Anticonvulsant activity in Wister albino mouse assessed as protection against subcutaneous metrazole-induced seizures at 100 mg/kg, ip administered 30 mins before metrazole challenge measured after 30 mins; assay type: functional; settings: route intraperitoneal; outline: as §3
Mus musculus [20] = experiment: Anticonvulsant activity in Wister albino mouse assessed as protection against subcutaneous metrazole-induced seizures at 30 mg/kg, ip administered 30 mins before metrazole challenge measured after 30 mins; assay type: functional; outline: as §3
Mus musculus [21] = experiment: Anticonvulsant activity in Wister albino mouse assessed as protection against maximal electroshock-induced seizures at 100 mg/kg, ip administered 30 mins before metrazole challenge measured after 30 mins; assay type: functional; settings: route intraperitoneal
Mus musculus [22] = experiment: Toxicity in Wister albino mouse assessed as death following tonic extension at 100 mg/kg, ip; assay type: organism-based; design: dose 100 mg/kg, route intraperitoneal; settings: in vivo
Outline: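 Wistar albino mice of either sex (25–30 g, 3 months), six per group. Compound was dissolved in DMSO and given ip 30 min before the maximal electroshock test, with solvent-only controls. Corneas received 0.5% xylocaine; 6 Hz, 0.2-ms pulses were given for 3 s at 6–64 mA. Animals were observed 30 min after dosing, and deaths following tonic extension were recorded.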

Structure (SMILES)	MIC (Micrococcus luteus [1]) [µg/mL]	MIC (Klebsiella pneumoniae [3]) [µg/mL]	MIC (Aspergillus fumigatus [5]) [µg/mL]	MIC (Pseudomonas aeruginosa [6]) [µg/mL]	MIC (Bacillus subtilis [7]) [µg/mL]	MIC (Candida albicans [10]) [µg/mL]	MIC (Escherichia coli [12]) [µg/mL]	MIC (Staphylococcus aureus [15]) [µg/mL]	zone of inhibition at 1000 µg/mL (Aspergillus fumigatus [2]) [mm]	zone of inhibition at 1000 µg/mL (Staphylococcus aureus [4]) [mm]	Activity (Trichophyton rubrum)	zone of inhibition at 1000 µg/mL (Klebsiella pneumoniae [8]) [mm]	zone of inhibition at 1000 µg/mL (Micrococcus luteus [9]) [mm]	Activity (Pichia kudriavzevii)	Activity (Aspergillus niger)	zone of inhibition at 1000 µg/mL (Escherichia coli [11]) [mm]	zone of inhibition at 1000 µg/mL (Bacillus subtilis [13]) [mm]	zone of inhibition at 1000 µg/mL (Pseudomonas aeruginosa [14]) [mm]	Activity (Mus musculus [19]) [%]	Activity (Mus musculus [21]) [%]	also measured
Clc1ccc(COC(Cn2ccnc2)c2ccc(Cl)cc2Cl)c(Cl)c1 (stereo unspecified) [MICONAZOLE]			3.12 (≈ 7.5 µM)			3.12 (≈ 7.5 µM)															
O=C(Cn1nnnc1Cc1ccccc1)c1ccc(Cl)cc1																			50	50	Activity (Mus musculus [17]): 0%; Activity (Mus musculus [18]): 0%; Activity (Mus musculus [20]): 0%
O=C(Cn1nnc(-c2ccccc2)n1)c1ccc(Cl)cc1																			0	0	Activity (Mus musculus [22]): Toxic
Cc1cc(C)n(C(=O)COC(Cn2nnnc2Cc2ccccc2)c2ccc(Cl)cc2)n1 (stereo unspecified)	50 (≈ 111 µM)	≥ 200	≥ 200	≥ 200	50 (≈ 111 µM)	100 (≈ 222 µM)	100 (≈ 222 µM)	25 (≈ 55.4 µM)	≥ 14	≥ 14	inactive	≥ 14	≥ 14	inactive	inactive	≥ 14	≥ 14	≥ 14	0	0	zone of inhibition at 1000 µg/mL (Candida albicans [16]): ≥ 14 mm; Activity (Candida tropicalis): inactive
O=C(COC(Cn1nnc(-c2ccccc2)n1)c1ccc(Cl)cc1)NNC(=S)Nc1ccccc1 (stereo unspecified)	≥ 200	≥ 200		≥ 200	100 (≈ 197 µM)		≥ 200	50 (≈ 98.4 µM)	≥ 14	≥ 14	inactive	≥ 14	≥ 14	inactive	inactive	≥ 14	≥ 14	≥ 14	80	67	Activity (Mus musculus [18]): 0%; zone of inhibition at 1000 µg/mL (Candida albicans [16]): ≥ 14 mm; Activity (Mus musculus [20]): 0%; Activity (Candida tropicalis): inactive

Continued, in another order:

MIC (Micrococcus luteus [1]) [µg/mL]	MIC (Klebsiella pneumoniae [3]) [µg/mL]	MIC (Aspergillus fumigatus [5]) [µg/mL]	MIC (Pseudomonas aeruginosa [6]) [µg/mL]	MIC (Bacillus subtilis [7]) [µg/mL]	MIC (Candida albicans [10]) [µg/mL]	MIC (Escherichia coli [12]) [µg/mL]	MIC (Staphylococcus aureus [15]) [µg/mL]	Structure (SMILES)	zone of inhibition at 1000 µg/mL (Aspergillus fumigatus [2]) [mm]	zone of inhibition at 1000 µg/mL (Staphylococcus aureus [4]) [mm]	Activity (Trichophyton rubrum)	zone of inhibition at 1000 µg/mL (Klebsiella pneumoniae [8]) [mm]	zone of inhibition at 1000 µg/mL (Micrococcus luteus [9]) [mm]	Activity (Pichia kudriavzevii)	Activity (Aspergillus niger)	zone of inhibition at 1000 µg/mL (Escherichia coli [11]) [mm]	zone of inhibition at 1000 µg/mL (Bacillus subtilis [13]) [mm]	zone of inhibition at 1000 µg/mL (Pseudomonas aeruginosa [14]) [mm]	Activity (Mus musculus [19]) [%]	Activity (Mus musculus [21]) [%]	also measured
100 (≈ 233 µM)	≥ 200	≥ 200	≥ 200	100 (≈ 233 µM)	100 (≈ 233 µM)	≥ 200	50 (≈ 117 µM)	Sc1nnc(COC(Cn2nnnc2Cc2ccccc2)c2ccc(Cl)cc2)o1 (stereo unspecified)	≥ 14	≥ 14	inactive	≥ 14	≥ 14	inactive	inactive	≥ 14	≥ 14	≥ 14			zone of inhibition at 1000 µg/mL (Candida albicans [16]): ≥ 14 mm; Activity (Candida tropicalis): inactive
≥ 200	≥ 200	≥ 200	≥ 200	100 (≈ 198 µM)	50 (≈ 99.2 µM)	100 (≈ 198 µM)	50 (≈ 99.2 µM)	Sc1nnc(COC(Cn2nnnc2Cc2ccccc2)c2ccc(Cl)cc2)n1-c1ccccc1 (stereo unspecified)	≥ 14	≥ 14	inactive	≥ 14	≥ 14	inactive	inactive	≥ 14	≥ 14	≥ 14	0	33	zone of inhibition at 1000 µg/mL (Candida albicans [16]): ≥ 14 mm; Activity (Candida tropicalis): inactive
